# Results as given in ChEMBL document CHEMBL5380847, “Expanding the Paradigm of Structure-Based Drug Design: Molecular Dynamics Simulations Support the Development of New Pyridine-Based Protein Kinase C-Targeted Agonists” (J Med Chem, 2023).
# The source made the active and inactive calls. The rule behind the calls is not given here.
# Key:
# [1] = test system: DU-145; assay: Anticancer activity against human DU-145 cells assessed as reduction in cell viability at 0.03 to 30 uM measured after 24 hrs by MTT assay; assay type: functional, cell-based; details: dose 0.03-30 µM
# Summary of the method: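 DU145 human prostate cancer cells were exposed for 24 h to compounds at 0.3, 3.0 and 30 μM, with 0.03 μM added for the reference. Viability was read by MTT and expressed as percent of vehicle control (0.1% DMSO). Values are mean + SEM of N = 3–4 independent experiments.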
# [2] = test system: Fibroblast of cardiac tissue; assay: Effect on PKCalpha expression level in neonatal mouse Cardiac fibroblast cells at 10 uM measured for 24 hrs by Western blot analysis; assay type: functional, cell-based
# Summary of the method: (§1)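 Neonatal mouse cardiac fibroblasts were treated with 10 μM compound for 24 h and then lysed. Total protein was extracted, and PKCα, -δ and -ϵ levels were analysed by Western blotting. Levels were normalized to vehicle control (0.1% DMSO). Values are mean + SEM of N = 3 independent experiments.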
# [3] = test system: Fibroblast of cardiac tissue; assay: Effect on PKCepsilon expression level in neonatal mouse Cardiac fibroblast cells at 10 uM measured for 24 hrs by Western blot analysis; assay type: functional, cell-based; summary of the method: as §1
# [4] = target: Protein kinase C alpha type (Homo sapiens) (UniProt P17252); assay: Displacement of [3H]-PDBu-from full length human recombinant PKCalpha expressed in baculovirus infected Sf9 cells incubated for 10 mins by microbeta liquid scintillation counter analysis; details: filed as agonist, dose 1-30 µM
# [5] = test system: Cardiac fibroblast; assay: Inhibition of PKC-mediated ERK1/2 phosphorylation in neonatal mouse Cardiac fibroblast cells incubated for 30 mins in presence of PKC inhibitor Go6983 by Alphalisa analysis; assay type: cell-based
# Summary of the method: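 Neonatal mouse cardiac fibroblasts were pretreated, or not, with the PKC inhibitor Gö6983 (1 μM). Cells were then exposed for 30 min to compounds at 10 μM (PMA at 10 nM). Total and phospho-ERK1/2 in lysates were quantified by Alpha technology and normalized to DMSO control. Values are mean + SEM (N = 3), analysed by randomized block ANOVA with Dunnett's post hoc test.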
# [6] = test system: Fibroblast of cardiac tissue; assay: Effect on PKCdelta expression level in neonatal mouse Cardiac fibroblast cells at 10 uM measured for 24 hrs by Western blot analysis; assay type: functional, cell-based; summary of the method: as §1
# [7] = target: Protein kinase C alpha type (Homo sapiens) (UniProt P17252); assay: Displacement of [3H]-PDBu-from full length human recombinant PKCalpha expressed in baculovirus infected Sf9 cells at 1 to 30 uM incubated for 10 mins by microbeta liquid scintillation counter analysis; details: dose 1-30 µM
SMILES,Activity [1],Activity [2],Activity [3],Activity [4],inhibition [5],Activity [6],Activity [7]
CCCCCCCCNC(=O)c1cc(CO)cc(C(=O)NCCCCCCCC)n1,inactive,,,,,,
CN(Cc1cccc(C(F)(F)F)c1)C(=O)c1cc(CO)cc(C(=O)N(C)Cc2cccc(C(F)(F)F)c2)n1,inactive,inactive,inactive,Dose-Dependent Effect,Active,inactive,
O=C(OCc1cccc(C(F)(F)F)c1)c1cc(CO)cc(C(=O)OCc2cccc(C(F)(F)F)c2)c1,,inactive,inactive,,Active,inactive,
CCCCC(CC)OC(=O)c1cc(CO)cc(C(=O)OC(CC)CCCC)n1 (stereo unspecified),inactive,,,Dose-Dependent Effect,,inactive,
O=C(OCc1cccc(C(F)(F)F)c1)c1cc(CO)cc(C(=O)OCc2cccc(C(F)(F)F)c2)n1,inactive,,,,,,inactive
